Data on five molecules can be found in ChEMBL document CHEMBL2440074, “An epoxyisoprostane is a major regulator of endothelial cell function” (J Med Chem, 2013).

What all share (assay type): functional
For assay [1], the species on record is Homo sapiens. The assay can be described thus: Induction of HO-1 expression in HAEC at 3 uM after 4 hrs by qPCR analysis. In outline: (§1)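 Cultured HAECs, switched overnight to M199/10% FBS, exposed for 4 h to 3 μM lipid in M199 with 1% FBS, duplicate/replicate wells. Cells scraped, mRNA quantified by qPCR with GAPDH normalization; fold change of treated over untreated cells.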

Assay [2] is filed under the species Homo sapiens. Description: Induction of IL-8 expression in HAEC at 3 uM after 4 hrs by microarray assay relative to control. In outline:
(§2)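 Microarray on RNA from duplicate HAEC wells given 3 μM EI4 or 6 μM PEIPC in M199 with 1% FBS for 4 h, or left untreated. Probes with detection p < 0.001 retained. Fold change is mean treated probe level over mean control probe level. Genes counted as regulated at ≥1.2-fold.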

Assay [3] is filed under the species Homo sapiens. The assay can be described thus: Induction of IL-6 expression in HAEC at 3 uM after 4 hrs by microarray assay relative to control. In outline: as §2
For assay [4], the species on record is Homo sapiens. Description: Induction of E-selectin expression in HAEC at 3 uM after 4 hrs by microarray assay relative to control. A digest of the protocol:
as §2

Assay [5] is filed under the species Homo sapiens. Description: Inhibition of IL-1beta-induced E-selectin mRNA expression in HAEC at 3 uM treated 1 hr before IL-1beta stimulation measured after 4 hrs by qPCR analysis. A digest of the protocol: (§3)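 RNA measured by qPCR. HAECs preincubated 1 h with 3 μM EI4, then exposed 4 h to 20 ng/mL IL-1β with EI still present. Value reported as percent reduction of the IL-1β-induced fold change.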

For assay [6], the species on record is Homo sapiens. Description: Inhibition of IL-1beta-induced ICAM-1 mRNA expression in HAEC at 3 uM treated 1 hr before IL-1beta stimulation measured after 4 hrs by qPCR analysis. In outline:
as §3

For assay [7], the species on record is Homo sapiens. Description: Inhibition of IL-1beta-induced CXCL6 mRNA expression in HAEC at 3 uM treated 1 hr before IL-1beta stimulation measured after 4 hrs by qPCR analysis. A digest of the protocol: as §3
Assay [8] is filed under the species Homo sapiens. The assay can be described thus: Inhibition of IL-1beta-induced VCAM-1 mRNA expression in HAEC at 3 uM treated 1 hr before IL-1beta stimulation measured after 4 hrs by qPCR analysis. In outline: as §3
The species named for assay [9] is Homo sapiens. Description: Induction of MCP1 expression in HAEC at 3 uM after 4 hrs by microarray assay relative to control. A digest of the protocol: as §2
Assay [10] is filed under the species Homo sapiens. Description: Inhibition of IL-1beta-induced MCP-1 protein expression in HAEC at 3 uM co-treated with IL-1beta measured after 4 hrs by ELISA. In outline: (§4)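 HAECs preincubated 1 h with 3 μM EI4, then given 20 ng/mL IL-1β plus EI for 4 h. MCP-1 in the medium measured by ELISA and compared with IL-1β alone; significance by p value.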
The nature of assay [11]: Decrease of IL-8 protein expression in HAEC at 6 uM after 4 hrs by ELISA. Conditions: Homo sapiens. A digest of the protocol: (§5)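 HAECs kept overnight in M199 with 10% FBS, then left untreated or given increasing EI concentrations for 4 h in M199 with 1% FBS, triplicate wells. IL-8 and MCP-1 in the collected medium quantified by ELISA. Significance versus untreated control by Student t test.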

The species named for assay [12] is Homo sapiens. Description: Induction of ATF-3 expression in HAEC at 3 uM after 4 hrs by qPCR analysis. A digest of the protocol:
as §1

For assay [13], the species on record is Homo sapiens. Description: Induction of VCAM-1 expression in HAEC at 3 uM after 4 hrs by microarray assay relative to control. In outline:
as §2

Assay [14] is filed under the species Homo sapiens. The assay can be described thus: Induction of IL-8 expression in HAEC at 3 uM after 4 hrs by qPCR analysis. In outline: as §1
Assay [15] is filed under the species Homo sapiens. Description: Inhibition of IL-1beta-induced IL-6 mRNA expression in HAEC at 3 uM treated 1 hr before IL-1beta stimulation measured after 4 hrs by qPCR analysis. A digest of the protocol:
as §3

The species named for assay [16] is Homo sapiens. Description: Induction of IL-8 protein expression in HAEC at 0.75 to 1.5 uM after 4 hrs by ELISA. In outline:
as §5

The species named for assay [17] is Homo sapiens. Description: Induction of RelB expression in HAEC at 3 uM after 4 hrs by microarray assay relative to control. A digest of the protocol:
as §2

Assay [18] is filed under the species Homo sapiens. Description: Induction of MCP1 expression in HAEC at 3 uM after 4 hrs by qPCR analysis. In outline:
as §1

The species entered for assay [19] is Homo sapiens. Description: Induction of NfKB1A expression in HAEC at 3 uM after 4 hrs by microarray assay relative to control. In outline: as §2
The species named for assay [20] is Homo sapiens. The assay can be described thus: Induction of CXCL1 expression in HAEC at 3 uM after 4 hrs by microarray assay relative to control. A digest of the protocol: as §2
A short description of assay [21]: Decrease of MCP-1 protein expression in HAEC at 6 uM after 4 hrs by ELISA. Conditions: Homo sapiens. A digest of the protocol: as §5
Assay [22] is filed under the species Homo sapiens. The assay can be described thus: Inhibition of IL-1beta-induced MCP-1 protein expression in HAEC at 3 uM treated 1 hr before IL-1beta stimulation measured after 4 hrs by ELISA. A digest of the protocol: as §4
The species entered for assay [23] is Homo sapiens. The assay can be described thus: Inhibition of IL-1beta-induced MCP-1 mRNA expression in HAEC at 3 uM treated 1 hr before IL-1beta stimulation measured after 4 hrs by qPCR analysis. In outline: as §3
For assay [24], the species on record is Homo sapiens. The assay can be described thus: Inhibition of IL-1beta-induced CXCL1 mRNA expression in HAEC at 3 uM treated 1 hr before IL-1beta stimulation measured after 4 hrs by qPCR analysis. A digest of the protocol: as §3
The species entered for assay [25] is Homo sapiens. Description: Induction of HSP1A1 expression in HAEC at 3 uM after 4 hrs by qPCR analysis.
The species entered for assay [26] is Homo sapiens. The assay can be described thus: Induction of CXCL6 expression in HAEC at 3 uM after 4 hrs by microarray assay relative to control. A digest of the protocol:
as §2

Assay [27] is filed under the species Homo sapiens. The assay can be described thus: Induction of ICAM-1 expression in HAEC at 3 uM after 4 hrs by microarray assay relative to control. A digest of the protocol:
as §2

For assay [28], the species on record is Homo sapiens. Description: Induction of NfKB1A expression in HAEC at 6 uM after 4 hrs by microarray assay relative to control. A digest of the protocol: as §2
The species named for assay [29] is Homo sapiens. Description: Induction of CXCL1 expression in HAEC at 6 uM after 4 hrs by microarray assay relative to control. A digest of the protocol: as §2
Assay [30] is filed under the species Homo sapiens. Description: Induction of RelB expression in HAEC at 6 uM after 4 hrs by microarray assay relative to control. In outline: as §2
For assay [31], the species on record is Homo sapiens. Description: Induction of ICAM-1 expression in HAEC at 6 uM after 4 hrs by microarray assay relative to control. A digest of the protocol: as §2
Assay [32] is filed under the species Homo sapiens. Description: Induction of IL-8 expression in HAEC at 6 uM after 4 hrs by microarray assay relative to control. In outline:
as §2

For assay [33], the species on record is Homo sapiens. The assay can be described thus: Induction of MCP1 expression in HAEC at 6 uM after 4 hrs by microarray assay relative to control. In outline: as §2
For assay [34], the species on record is Homo sapiens. The assay can be described thus: Induction of VCAM-1 expression in HAEC at 6 uM after 4 hrs by microarray assay relative to control. In outline: as §2
The species entered for assay [35] is Homo sapiens. Description: Induction of CXCL6 expression in HAEC at 6 uM after 4 hrs by microarray assay relative to control. A digest of the protocol: as §2
Assay [36] is filed under the species Homo sapiens. The assay can be described thus: Induction of IL-6 expression in HAEC at 6 uM after 4 hrs by microarray assay relative to control. A digest of the protocol:
as §2

Assay [37] is filed under the species Homo sapiens. Description: Induction of E-selectin expression in HAEC at 6 uM after 4 hrs by qPCR analysis relative to control.

Each structure is given as a SMILES string. The source made the active and inactive calls. The rule behind the calls is not given here.

As to `CCCCC/C=C\C[C@@H]1/C(=C\[C@H]2O[C@@H]2CCCC(=O)O)C(=O)C[C@H]1O`, the result (in the assay listed under Homo sapiens [1]; in assay [11]; in the assay filed under Homo sapiens [12]; in the assay listed under Homo sapiens [14]; in the assay listed under Homo sapiens [16]; in the assay listed under Homo sapiens [18]) was Active. The outcome (in assay [21]; in the assay listed under Homo sapiens [25]) was Active. Moreover, the fold change (FC) in the assay listed under Homo sapiens [2] came to 3; in the assay filed under Homo sapiens [3], 0.6; in the assay filed under Homo sapiens [4], 0.21; in the assay filed under Homo sapiens [9] it was 0.2; in the assay listed under Homo sapiens [13], 0.27; in the assay filed under Homo sapiens [17] it was 0.8. The fold change (FC) in the assay listed under Homo sapiens [19] came to 0.79; in the assay listed under Homo sapiens [20], 1.3; in the assay listed under Homo sapiens [26] it was 0.59; in the assay listed under Homo sapiens [27], 0.75. The inhibition is 69.5% in the assay listed under Homo sapiens [5]; 52.3% in the assay listed under Homo sapiens [6]; 87.6% in the assay listed under Homo sapiens [7]; 92.1% in the assay listed under Homo sapiens [8]; 76% in the assay listed under Homo sapiens [15]; 79.6% in the assay filed under Homo sapiens [23]. This molecule came in with an inhibition in the assay filed under Homo sapiens [24] of 53.4%. Besides, the inhibition entry in the assay listed under Homo sapiens [10] and in the assay filed under Homo sapiens [22] was “Active” each time.
As for `CCCCC/C=C\C[C@@H]1/C(=C\C2O[C@@H]2CCCC(=O)O)C(=O)CC1O` (single isomer, unassigned), the outcome in the assay filed under Homo sapiens [1], in the assay filed under Homo sapiens [12], in the assay filed under Homo sapiens [14] and in the assay listed under Homo sapiens [25] was Active.
Regarding `CCCCC/C=C\CC1/C(=C\C2OC2CCCC(=O)OC(COC(=O)CCCCCCCCCCCCCCC)COP(=O)([O-])OCC[N+](C)(C)C)C(=O)CC1O` (stereo not drawn), the result in the assay listed under Homo sapiens [1], in the assay listed under Homo sapiens [12] and in the assay listed under Homo sapiens [18] was Active. Further, the fold change (FC) in the assay filed under Homo sapiens [28] was determined as 4; in the assay filed under Homo sapiens [29], 4.8; in the assay listed under Homo sapiens [30] it was 4.2; in the assay filed under Homo sapiens [31], 2.3; in the assay filed under Homo sapiens [32], 17; in the assay listed under Homo sapiens [33] it was 13. Besides, the fold change (FC) in the assay listed under Homo sapiens [34] was determined as 1.2; in the assay listed under Homo sapiens [35], 1.4; in the assay filed under Homo sapiens [36], 2.2; in the assay listed under Homo sapiens [37], 2.38.
With `CCCCC/C=C\C[C@H]1/C(=C\[C@@H]2O[C@H]2CCCC(=O)O)C(=O)C[C@H]1O`, the result in the assay listed under Homo sapiens [1], in the assay listed under Homo sapiens [12], in the assay filed under Homo sapiens [14] and in the assay listed under Homo sapiens [25] was Active.
Regarding `CCCCC/C=C\C[C@H]1/C(=C\[C@@H]2O[C@H]2CCCC(=O)O)C(=O)C[C@@H]1O`, the outcome in the assay filed under Homo sapiens [1], in the assay listed under Homo sapiens [12], in the assay filed under Homo sapiens [14], in the assay filed under Homo sapiens [18] and in the assay listed under Homo sapiens [25] was Active.
